The nature of test [1]: Antiproliferative activity against human MEC1 cells after 72 hrs by Celltiter-Glo assay. It counts as functional. The note with it: MEC1, 72 h. A digest of the protocol:
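Cells seeded at 3000/well in 96-well plates, exposed to serially diluted compound for 72 h at 37 °C, 5% CO2. Viability read by CellTiter-Glo luminescence and normalized to DMSO control. GI50 derived from curve fit, mean of three independent measurements. Culture media: DMEM/10% FBS for adherent lines; IMDM for MV4-11 and MEC-1/2; RPMI 1640 for suspension lines and CHL.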
In general terms: ATP-based viability assays read luminescence as a measure of living cells.

Test [2] addresses Cyclin-dependent kinase 7 (Homo sapiens) (UniProt P50613). The test is described as follows: Inhibition of CDK7 in human MV4-11 cells assessed as decrease in RNA polymerase 2 phosphorylation at Ser 5 residues up to 3 uM after 2 hrs by immunoblotting analysis. It counts as cell-based.
A further test relates to MV4-11. As to the kind of experiment: Induction of apoptosis in human MV4-11 cells assessed as decrease in BCL-2 level up to 3 uM after 2 hrs by immunoblotting analysis. The class given is functional, cell-based.
A further test concerns HL-60. The test is described as follows: Induction of apoptosis in human HL60 cells assessed as decrease in BCL-2 level up to 3 uM after 2 hrs by immunoblotting analysis. The class given is functional, cell-based. (In general: In western blotting, separated proteins are transferred to a membrane and probed.)
For test [3], the target named is RAC-beta serine/threonine-protein kinase (Homo sapiens) (UniProt P31751). The test is described as follows: Binding affinity to wild-type human partial length AKT2 expressed in bacterial expression system assessed as remaining unbound target protein level at 1000 nM by Kinomescan method relative to control. A digest of the protocol:
(§1)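 Profiled in a KINOMEscan binding panel with the inhibitor at a single concentration of 1 μM. Binding to each kinase was read out as percent of control, relative to a DMSO control. Strong binders were defined as those with a percent control value below 1.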

For test [4], the target named is Aurora kinase B (Homo sapiens) (UniProt Q96GD4). As to the kind of experiment: Binding affinity to wild-type human partial length AURKB (D25 to A303 residues) expressed in mammalian expression system assessed as remaining unbound target protein level at 1000 nM by Kinomescan method relative to control. The method in brief: as §1
In test [5] the target is Mitotic checkpoint serine/threonine-protein kinase BUB1 (Homo sapiens) (UniProt O43683). The test is described as follows: Binding affinity to wild-type human partial length BUB1 (Q724 to K1085 residues) expressed in mammalian expression system assessed as remaining unbound target protein level at 1000 nM by Kinomescan method relative to control. The method in brief:
as §1

The target of test [6] is Calcium/calmodulin-dependent protein kinase type II subunit gamma (Homo sapiens) (UniProt Q13555). The test is described as follows: Binding affinity to wild-type human partial length CAMK2G (R9 to A303 residues) expressed in bacterial expression system assessed as remaining unbound target protein level at 1000 nM by Kinomescan method relative to control. A digest of the protocol: (§2)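 KINOMEscan competition binding profile across a panel of 468 kinases and mutants, with the inhibitor tested at a single concentration of 1 μM. Binding is reported as percent of control, meaning signal relative to a DMSO control.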

In test [7] the target is Calcium/calmodulin-dependent protein kinase kinase 1 (Homo sapiens) (UniProt Q8N5S9). The test is described as follows: Binding affinity to wild-type human partial length CAMKK1 (R65 to E414 residues) expressed in bacterial expression system assessed as remaining unbound target protein level at 1000 nM by Kinomescan method relative to control.
The target in test [8] is Dual specificity protein kinase CLK2 (Homo sapiens) (UniProt P49760). As to the kind of experiment: Binding affinity to wild-type human partial length CLK2 (D144 to R498 residues) expressed in bacterial expression system assessed as remaining unbound target protein level at 1000 nM by Kinomescan method relative to control. The method in brief: as §2
In test [9] the target is Tyrosine-protein kinase CSK (Homo sapiens) (UniProt P41240). The test is described as follows: Binding affinity to wild-type human full length CSK (M1 to L450 residues) expressed in bacterial expression system assessed as remaining unbound target protein level at 1000 nM by Kinomescan method relative to control. A digest of the protocol: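 KINOMEscan competitive binding profile at 1 μM inhibitor. Remaining target binding reported as percent of DMSO control.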

Test [10] concerns Epidermal growth factor receptor (Homo sapiens), P00533 [T790M]. The test is described as follows: Binding affinity to human partial length EGFR T790M mutant (R669 to G1022 residues) expressed in mammalian expression system assessed as remaining unbound target protein level at 1000 nM by Kinomescan method relative to control. A digest of the protocol:
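KINOMEscan competition-binding profiling across the panel of 468 kinases and mutants, with inhibitor tested at 1 μM. Binding is expressed as percent of control, with DMSO as the reference control.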

Test [11] deals with Mitogen-activated protein kinase 7 (Homo sapiens) (UniProt Q13164). As to the kind of experiment: Binding affinity to wild-type human partial length ERK5 (M1 to A409 residues) expressed in bacterial expression system assessed as remaining unbound target protein level at 1000 nM by Kinomescan method relative to control.
For test [12], the target named is Mitogen-activated protein kinase 15 (Homo sapiens) (UniProt Q8TD08). As to the kind of experiment: Binding affinity to wild-type human partial length ERK8 (M1 to P437 residues) expressed in bacterial expression system assessed as remaining unbound target protein level at 1000 nM by Kinomescan method relative to control. A digest of the protocol:
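KINOMEscan binding panel of 468 kinases/mutants. Inhibitor was tested at a single concentration of 1 μM. Binding is reported as percent of control, defined relative to a DMSO control.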

Test [13] has as its target Glycogen synthase kinase-3 alpha (Homo sapiens) (UniProt P49840). The test is described as follows: Binding affinity to wild-type human full length GSK3A (M1 to S483 residues) expressed in bacterial expression system assessed as remaining unbound target protein level at 1000 nM by Kinomescan method relative to control. The method in brief: as §2
The target in test [14] is Mitogen-activated protein kinase kinase kinase 1 (Homo sapiens) (UniProt Q13233). As to the kind of experiment: Binding affinity to wild-type human partial length MAP3K1 (L1202 to W1512 residues) expressed in mammalian expression system assessed as remaining unbound target protein level at 1000 nM by Kinomescan method relative to control.
Test [15] concerns the target Serine/threonine-protein kinase NIM1 (Homo sapiens) (UniProt Q8IY84). As to the kind of experiment: Binding affinity to wild-type human partial length NIM1 (Q44 to N355 residues) expressed in mammalian expression system assessed as remaining unbound target protein level at 1000 nM by Kinomescan method relative to control.
Test [16] addresses Mitogen-activated protein kinase 12 (Homo sapiens) (UniProt P53778). The test is described as follows: Binding affinity to wild-type human full length p38-gamma (M1 to L367 residues) expressed in mammalian expression system assessed as remaining unbound target protein level at 1000 nM by Kinomescan method relative to control. A digest of the protocol: as §2
In test [17] the target is 3-phosphoinositide-dependent protein kinase 1 (Homo sapiens) (UniProt O15530). As to the kind of experiment: Binding affinity to wild-type human full length PDPK1 (M1 to Q556 residues) expressed in bacterial expression system assessed as remaining unbound target protein level at 1000 nM by Kinomescan method relative to control. The method in brief:
as §1

The target of test [18] is Serine/threonine-protein kinase RIO2 (Homo sapiens) (UniProt Q9BVS4). The test is described as follows: Binding affinity to wild-type human partial length RIOK2 (M1 to D313 residues) expressed in mammalian expression system assessed as remaining unbound target protein level at 1000 nM by Kinomescan method relative to control.
Test [19] addresses Tyrosine-protein kinase Yes (Homo sapiens) (UniProt P07947). The test is described as follows: Binding affinity to wild-type human partial length YES (T257 to L543 residues) expressed in bacterial expression system assessed as remaining unbound target protein level at 1000 nM by Kinomescan method relative to control.

The source made the active and inactive calls.

RAC-beta serine/threonine-protein kinase (Homo sapiens), sequence (P31751 whole entry): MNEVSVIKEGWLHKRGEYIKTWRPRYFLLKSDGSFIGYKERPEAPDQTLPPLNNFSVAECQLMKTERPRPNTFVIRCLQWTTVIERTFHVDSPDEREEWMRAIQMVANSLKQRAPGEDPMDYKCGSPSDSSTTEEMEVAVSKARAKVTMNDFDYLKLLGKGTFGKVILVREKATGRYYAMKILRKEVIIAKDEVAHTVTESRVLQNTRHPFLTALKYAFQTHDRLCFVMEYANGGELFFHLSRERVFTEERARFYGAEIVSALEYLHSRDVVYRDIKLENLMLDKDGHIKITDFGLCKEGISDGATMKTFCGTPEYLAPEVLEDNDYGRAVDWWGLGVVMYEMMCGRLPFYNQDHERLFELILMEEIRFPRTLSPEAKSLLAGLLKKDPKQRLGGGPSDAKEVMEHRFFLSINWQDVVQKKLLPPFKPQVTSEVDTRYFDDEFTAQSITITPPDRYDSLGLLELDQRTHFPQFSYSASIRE
Tyrosine-protein kinase CSK (Homo sapiens), sequence (P41240 2-450 limits assumed): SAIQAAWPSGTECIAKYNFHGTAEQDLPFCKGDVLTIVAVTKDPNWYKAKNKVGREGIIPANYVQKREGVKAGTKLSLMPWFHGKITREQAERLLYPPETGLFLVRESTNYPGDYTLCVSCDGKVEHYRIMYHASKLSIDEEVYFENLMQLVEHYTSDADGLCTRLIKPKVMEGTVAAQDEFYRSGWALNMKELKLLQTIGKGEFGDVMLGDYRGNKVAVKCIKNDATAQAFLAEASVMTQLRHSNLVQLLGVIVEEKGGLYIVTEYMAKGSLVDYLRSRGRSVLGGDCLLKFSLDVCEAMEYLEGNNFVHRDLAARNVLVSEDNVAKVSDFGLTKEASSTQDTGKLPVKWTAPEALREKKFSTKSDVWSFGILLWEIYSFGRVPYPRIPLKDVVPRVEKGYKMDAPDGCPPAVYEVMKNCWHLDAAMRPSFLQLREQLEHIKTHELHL
Mitotic checkpoint serine/threonine-protein kinase BUB1 (Homo sapiens), sequence (O43683 whole entry, looked up, the tested form may be a part): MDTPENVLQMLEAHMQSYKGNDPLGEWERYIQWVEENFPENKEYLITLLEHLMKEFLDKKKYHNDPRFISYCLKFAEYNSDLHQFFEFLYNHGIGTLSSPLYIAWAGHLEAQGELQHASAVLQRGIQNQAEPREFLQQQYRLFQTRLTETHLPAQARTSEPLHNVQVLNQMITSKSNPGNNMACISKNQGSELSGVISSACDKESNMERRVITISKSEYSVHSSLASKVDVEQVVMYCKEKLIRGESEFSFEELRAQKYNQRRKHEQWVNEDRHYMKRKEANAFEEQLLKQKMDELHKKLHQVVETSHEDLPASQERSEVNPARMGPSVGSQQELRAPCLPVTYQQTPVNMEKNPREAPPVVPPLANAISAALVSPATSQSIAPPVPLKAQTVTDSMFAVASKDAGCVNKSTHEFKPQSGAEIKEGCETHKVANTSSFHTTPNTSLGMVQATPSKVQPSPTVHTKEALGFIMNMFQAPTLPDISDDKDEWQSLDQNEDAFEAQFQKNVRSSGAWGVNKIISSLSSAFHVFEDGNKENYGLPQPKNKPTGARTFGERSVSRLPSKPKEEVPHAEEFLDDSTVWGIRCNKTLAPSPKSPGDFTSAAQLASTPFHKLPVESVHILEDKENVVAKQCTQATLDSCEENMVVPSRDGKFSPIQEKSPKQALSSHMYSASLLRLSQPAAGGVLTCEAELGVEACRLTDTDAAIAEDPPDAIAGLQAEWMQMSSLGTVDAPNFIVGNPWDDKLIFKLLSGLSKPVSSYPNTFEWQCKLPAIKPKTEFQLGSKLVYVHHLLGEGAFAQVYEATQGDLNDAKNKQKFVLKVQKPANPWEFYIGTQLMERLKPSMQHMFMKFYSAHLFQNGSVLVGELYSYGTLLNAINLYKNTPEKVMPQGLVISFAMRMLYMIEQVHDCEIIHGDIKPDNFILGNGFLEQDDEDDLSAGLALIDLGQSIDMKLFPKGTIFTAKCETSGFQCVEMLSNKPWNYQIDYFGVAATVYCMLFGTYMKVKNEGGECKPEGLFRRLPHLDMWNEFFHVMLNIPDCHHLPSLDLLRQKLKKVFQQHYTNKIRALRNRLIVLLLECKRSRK
Dual specificity protein kinase CLK2 (Homo sapiens), sequence (P49760 whole entry, looked up, the tested form may be a part): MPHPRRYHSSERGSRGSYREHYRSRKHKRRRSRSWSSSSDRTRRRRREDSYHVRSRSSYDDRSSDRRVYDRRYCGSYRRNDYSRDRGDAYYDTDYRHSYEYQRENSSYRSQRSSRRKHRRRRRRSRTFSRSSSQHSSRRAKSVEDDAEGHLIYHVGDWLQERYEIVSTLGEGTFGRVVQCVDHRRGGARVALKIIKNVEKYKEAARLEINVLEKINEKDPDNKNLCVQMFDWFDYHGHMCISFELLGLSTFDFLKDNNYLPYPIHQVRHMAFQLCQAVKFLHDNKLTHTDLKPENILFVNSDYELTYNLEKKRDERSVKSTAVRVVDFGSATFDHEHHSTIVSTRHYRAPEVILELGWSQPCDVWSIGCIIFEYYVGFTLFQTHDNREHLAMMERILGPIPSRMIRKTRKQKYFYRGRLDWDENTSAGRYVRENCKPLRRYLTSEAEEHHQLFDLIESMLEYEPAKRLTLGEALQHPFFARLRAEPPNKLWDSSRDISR
Cyclin-dependent kinase 7 (Homo sapiens), sequence (P50613 whole entry): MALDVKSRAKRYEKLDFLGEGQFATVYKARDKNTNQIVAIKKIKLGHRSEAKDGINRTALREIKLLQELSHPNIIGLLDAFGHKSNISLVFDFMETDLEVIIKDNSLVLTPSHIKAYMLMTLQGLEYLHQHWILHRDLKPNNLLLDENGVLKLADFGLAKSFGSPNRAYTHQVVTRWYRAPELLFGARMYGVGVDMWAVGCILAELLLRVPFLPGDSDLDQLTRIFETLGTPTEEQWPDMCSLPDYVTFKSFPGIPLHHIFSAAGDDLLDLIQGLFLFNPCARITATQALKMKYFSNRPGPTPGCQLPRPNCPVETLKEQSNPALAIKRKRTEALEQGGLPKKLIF
Mitogen-activated protein kinase 7 (Homo sapiens), sequence (Q13164 2-816 limits assumed): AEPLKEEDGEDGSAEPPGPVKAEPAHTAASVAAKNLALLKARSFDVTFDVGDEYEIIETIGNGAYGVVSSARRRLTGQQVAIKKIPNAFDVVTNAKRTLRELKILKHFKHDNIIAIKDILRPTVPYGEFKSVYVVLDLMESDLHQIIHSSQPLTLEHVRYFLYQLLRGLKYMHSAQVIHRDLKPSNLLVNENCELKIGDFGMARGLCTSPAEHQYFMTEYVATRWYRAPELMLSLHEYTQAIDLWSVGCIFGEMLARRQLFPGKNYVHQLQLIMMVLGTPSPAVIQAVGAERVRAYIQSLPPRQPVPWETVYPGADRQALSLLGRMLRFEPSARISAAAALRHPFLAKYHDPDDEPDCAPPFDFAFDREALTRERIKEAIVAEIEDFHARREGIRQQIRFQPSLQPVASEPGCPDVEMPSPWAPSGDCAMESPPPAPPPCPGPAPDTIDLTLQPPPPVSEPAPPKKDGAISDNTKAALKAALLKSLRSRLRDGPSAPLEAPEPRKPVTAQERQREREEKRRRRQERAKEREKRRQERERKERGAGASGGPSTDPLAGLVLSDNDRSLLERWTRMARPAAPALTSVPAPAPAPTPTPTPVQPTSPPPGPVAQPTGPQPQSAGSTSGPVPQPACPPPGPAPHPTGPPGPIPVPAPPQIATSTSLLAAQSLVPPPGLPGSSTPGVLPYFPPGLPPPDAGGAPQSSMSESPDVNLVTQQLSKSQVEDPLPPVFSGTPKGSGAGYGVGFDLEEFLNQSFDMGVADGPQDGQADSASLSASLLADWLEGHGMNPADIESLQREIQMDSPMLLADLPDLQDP
Serine/threonine-protein kinase RIO2 (Homo sapiens), sequence (Q9BVS4 whole entry, looked up, the tested form may be a part): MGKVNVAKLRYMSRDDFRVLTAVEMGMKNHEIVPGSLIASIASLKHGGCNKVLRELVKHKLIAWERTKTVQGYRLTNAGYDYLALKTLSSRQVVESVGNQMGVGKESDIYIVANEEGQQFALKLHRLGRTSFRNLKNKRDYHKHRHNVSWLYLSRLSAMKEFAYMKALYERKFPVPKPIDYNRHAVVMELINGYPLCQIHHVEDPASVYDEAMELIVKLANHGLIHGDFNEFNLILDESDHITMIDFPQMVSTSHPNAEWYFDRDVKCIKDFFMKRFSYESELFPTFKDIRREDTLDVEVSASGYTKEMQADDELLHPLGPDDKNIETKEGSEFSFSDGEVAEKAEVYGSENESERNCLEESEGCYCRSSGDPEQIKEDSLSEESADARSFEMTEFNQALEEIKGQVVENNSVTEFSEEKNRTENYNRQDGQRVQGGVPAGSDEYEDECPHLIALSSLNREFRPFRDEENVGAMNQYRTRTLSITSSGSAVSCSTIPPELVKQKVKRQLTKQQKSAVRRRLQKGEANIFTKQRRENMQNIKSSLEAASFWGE
Serine/threonine-protein kinase NIM1 (Homo sapiens), sequence (Q8IY84 whole entry, the tested form may be a part): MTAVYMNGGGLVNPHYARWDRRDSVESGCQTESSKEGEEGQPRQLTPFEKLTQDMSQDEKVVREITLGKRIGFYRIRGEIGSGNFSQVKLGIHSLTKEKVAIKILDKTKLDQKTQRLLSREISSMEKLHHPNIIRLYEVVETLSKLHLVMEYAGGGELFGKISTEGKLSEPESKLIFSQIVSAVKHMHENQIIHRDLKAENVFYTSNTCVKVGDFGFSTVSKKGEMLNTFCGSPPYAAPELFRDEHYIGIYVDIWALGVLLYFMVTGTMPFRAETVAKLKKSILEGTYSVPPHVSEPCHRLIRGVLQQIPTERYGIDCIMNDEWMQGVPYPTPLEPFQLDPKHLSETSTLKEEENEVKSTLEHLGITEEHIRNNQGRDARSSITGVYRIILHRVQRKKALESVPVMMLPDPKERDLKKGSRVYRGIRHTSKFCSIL
Aurora kinase B (Homo sapiens), sequence (Q96GD4 whole entry, the tested form may be a part): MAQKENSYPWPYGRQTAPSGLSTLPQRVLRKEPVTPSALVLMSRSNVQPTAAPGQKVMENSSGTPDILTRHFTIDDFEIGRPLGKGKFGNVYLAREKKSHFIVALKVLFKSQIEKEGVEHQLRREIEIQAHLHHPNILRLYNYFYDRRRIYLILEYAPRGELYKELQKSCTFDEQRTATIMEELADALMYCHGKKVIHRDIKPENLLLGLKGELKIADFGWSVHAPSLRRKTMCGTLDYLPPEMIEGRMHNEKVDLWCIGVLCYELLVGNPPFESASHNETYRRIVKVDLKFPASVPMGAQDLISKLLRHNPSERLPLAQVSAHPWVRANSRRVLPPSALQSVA

The term GI50 denotes the concentration that inhibits growth by half. Read a low GI50 as more potent growth inhibition. Compound `COCCN[C@H]1CC[C@H](Nc2cc(-c3csc(NCC4(C#N)CCOCC4)n3)c(Cl)cn2)CC1` returned a GI50 in test [1] of 11 to 37 nM. Also, the inhibition result in test [2] is “inactive”. Further, the result in the test on MV4-11 and with HL-60 was inactive. Also, the Activity was found to be 88% in test [3]; 100% in test [4]; 96% in test [5]; 99% in test [6]; 84% in [7]; 38% in test [8]. Moreover, the Activity in [9] was 95%; in test [10], 100%; in test [11], 88%; in [12], 86%; in test [13] it was 68%; in [14], 100%. The Activity worked out at 96% in test [15]; 99% in test [16]; 92% in [17]; 80% in test [18]; 97% in [19].

The values are drawn from ChEMBL document CHEMBL4261600 (Eur J Med Chem, 2018).
